Positions count from the first letter of the chain named. Where “and” joins values, the source holds several entries; their conditions need not be identical. Identical values can stand only once. Like-named read-outs stand apart in the source and are kept apart here.
Tests used:
PfCRT 7G8 [1] = biological target: T1, PfCRT 7G8 (Plasmodium falciparum, UniProt W7FI62); test: Scintillation proximity assay; format: binding; conditions: for competition of [3H]-Arg binding (in words): 125 nM [3H]-Arg, 1 μM CQ or PPQ, 0.1 μM amodiaquine, 1 mM Arg, Lys or Leu
T1 sequence (W7FI62 1-424): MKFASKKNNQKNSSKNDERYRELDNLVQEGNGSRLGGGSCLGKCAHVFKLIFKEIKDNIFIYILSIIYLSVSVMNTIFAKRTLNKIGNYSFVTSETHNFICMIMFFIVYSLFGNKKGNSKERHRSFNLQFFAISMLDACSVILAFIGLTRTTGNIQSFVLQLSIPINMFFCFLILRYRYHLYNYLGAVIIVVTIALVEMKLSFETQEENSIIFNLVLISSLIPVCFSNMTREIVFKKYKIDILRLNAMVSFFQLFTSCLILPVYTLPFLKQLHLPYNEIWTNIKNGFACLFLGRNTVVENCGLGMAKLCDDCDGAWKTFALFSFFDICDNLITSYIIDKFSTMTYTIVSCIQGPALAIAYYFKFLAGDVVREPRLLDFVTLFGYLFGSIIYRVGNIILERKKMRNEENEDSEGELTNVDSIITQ

PfCRT 7G8 [2] = biological target: T1, PfCRT 7G8; format: biochemical
[3] = system: P. falciparum 7G8^7G8 parasite line; test: Parasite drug susceptibility assay; format: cell-based, Plasmodium falciparum; conditions: 72 h, asynchronous asexual blood stages
Method in brief: (§1)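 Asynchronous asexual blood-stage parasites were seeded at 0.3% parasitemia and 1% hematocrit into 2-fold, 10-point test compound dilutions. Incubation was 72 h at 37°C under 5% O2/5% CO2/90% N2. Final parasitemia was read by flow cytometry. IC50 came from nonlinear regression, 4 independent assays in duplicate, with two-tailed Mann-Whitney U tests.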

[4] = system: P. falciparum 7G8^7G8+F145I parasite line; test: Parasite drug susceptibility assay; format: cell-based, Plasmodium falciparum; conditions: 72 h, asynchronous asexual blood stages
Method in brief: as §1

[5] = system: P. falciparum 7G8^7G8+C350R parasite line; test: Parasite drug susceptibility assay; format: cell-based, Plasmodium falciparum; conditions: 72 h, asynchronous asexual blood stages
Method in brief: as §1

[6] = system: P. falciparum Dd2^Dd2 parasite line; test: Parasite drug susceptibility assay; format: cell-based, Plasmodium falciparum; conditions: 72 h, asynchronous asexual blood stages
Method in brief: as §1

[7] = system: P. falciparum WT (3D7) parasite line; test: Parasite drug susceptibility assay; format: cell-based, Plasmodium falciparum; conditions: 72 h, asynchronous asexual blood stages
Method in brief: as §1

PfCRT 7G8+C289A = biological target: T2, PfCRT 7G8+C289A (Plasmodium falciparum, UniProt W7FI62, C289A); test: Transport; format: biochemical; conditions: read-out: IC50 (concentration yielding half-maximal reduction of [3H]-CQ transport); 100 nM [3H]-CQ, 1 min
T2 sequence (W7FI62 1-424 C289A): T1 sequence (W7FI62 1-424) with C289A
Method in brief: (§2)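 Proteoliposomes with the PfCRT variant (40 ng PfCRT per assay) have a lumen of 100 mM KPi, pH 7.5, with 2 mM β-mercaptoethanol. They are diluted into 100 mM Tris/Mes, pH 5.5, with 100 nM [3H]-CQ (5.45 Ci/mmol) and increasing β-mercaptoethanol, and uptake runs for 1 min. Values are corrected for mock uptake on nitrocellulose filters and for control liposomes lacking PfCRT. IC50 is the β-mercaptoethanol concentration halving transport.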

PfCRT 7G8+C301A = biological target: T3, PfCRT 7G8+C301A (Plasmodium falciparum, UniProt W7FI62, C301A); test: Transport; format: biochemical
T3 sequence (W7FI62 1-424 C301A): T1 sequence (W7FI62 1-424) with C301A
Method in brief: as §2

[8] = biological target: T4, Plasmodium falciparum chloroquine resistance transporter PfCRT, 7G8 isoform (Plasmodium falciparum (isolate 7G8), UniProt W7FI62); test: radioligand binding
[9] = biological target: T4, Plasmodium falciparum chloroquine …; test: radioligand binding; remark: listed apart in the source
[10] = biological target: T4, Plasmodium falciparum chloroquine …; test: radioligand binding; remark: listed apart in the source
[11] = substrate: N=C(N)NCCC[C@H](N)C(=O)O; test: cells, lysate or membranes named
[12] = read-out: IC50 (concentration yielding half-maximal reduction of [3H]-CQ transport), 100 nM [3H]-CQ, 1 min

Q: With N=C(N)NCCC[C@H](N)C(=O)O [Arg, arginine] as the molecule, how does the “competition of [3H]-Arg binding (in words)” value (“competition” below) (PfCRT 7G8 [1]) read?
A: effectively competed

Q: And the EC50 (PfCRT 7G8 [1]; half-maximal binding constant (EC50) of [3H]-Arg binding, SPA, isotopic dilution of 125 nM [3H]-Arg with non-radiolabeled Arg)?
A: ~400 µM and 397 µM

Q: What about the “Vmax, transport in proteoliposomes” value (PfCRT 7G8 [2]; initial rates over 3 s, Michaelis-Menten fit) of the same molecule?
A: 190 nmol/mg/min

Q: What about the “time course of uptake (in words)” value (PfCRT 7G8 [2]; pH gradient 5.5–7.5 and membrane potential (valinomycin)) of the same molecule?
A: maximal within one minute

Q: With CCN(CC)Cc1cc(Nc2ccnc3cc(Cl)ccc23)ccc1O [amodiaquine] as the molecule, how does the “competition” value (PfCRT 7G8 [1]) read?
A: effectively competed

Q: With NCCCC[C@H](N)C(=O)O [lysine] as the molecule, how does the “competition” value (PfCRT 7G8 [1]) read?
A: effectively competed

Q: With CCNCCCC(C)Nc1ccnc2cc(Cl)ccc12 (stereo not drawn) [md-CQ, monodesethyl-chloroquine] as the molecule, how does the IC50 [3] read?
A: 0.919 ± 0.125 µM

Q: And the IC50 [4]?
A: 0.0478 ± 0.0025 µM

Q: And the IC50 [5]?
A: 0.0365 ± 0.002 µM

Q: What about the IC50 [6] of the same molecule?
A: 1.8 ± 0.199 µM

Q: What about the IC50 [7] of the same molecule?
A: 0.0486 ± 0.0031 µM

Q: With COc1ccc(CCN(C)CCCC(C#N)(c2ccc(OC)c(OC)c2)C(C)C)cc1OC (stereo not drawn) [verapamil] as the molecule, how does the “inhibition of [3H]-CQ and [3H]-Arg uptake (in words)” value (PfCRT 7G8 [2]) read?
A: partial to strong inhibition

Q: For OCCS [β-mercaptoethanol], which IC50 (PfCRT 7G8 [2]; [12]) is on record?
A: 1240 ± 140 µM

Q: What about the IC50 (PfCRT 7G8+C289A) of the same molecule?
A: 2580 ± 390 µM

Q: What about the “remaining [3H]-CQ transport activity” value (PfCRT 7G8+C301A; compared to the activity in the absence of the reducing agent) of the same molecule?
A: 60.2 ± 8.2%

Q: What about the IC50 (PfCRT 7G8+C301A; [12]) of the same molecule?
A: 4170 ± 160 µM

B1: Fab CTC (Fab, V domains shown)
VH: EVQLVESGGGLVQPGGSLRLSCAASGFNVSYSYIHWVRQAPGKGLEWVASIYPYSGYTSYADSVKGRFTISADTSKNTAYLQMNSLRAEDTAVYYCARYGSNYSFWYRGSSVTYAIDYWGQGTLVTVSS
VL: DIQMTQSPSSLSASVGDRVTITCRASQSVSSAVAWYQQKPGKAPKLLIYSASSLYSGVPSRFSGSRSGTDFTLTISSLQPEDFATYYCQQSSTWPITFGQGTKVEIK
Q: How did the IC50 [8] turn out when B1 was run?
A: 0.15 µM

Q: And the IC50 [9]?
A: 0.2 µM

Q: And the IC50 [10]?
A: 0.18 µM

B2: PfCRT 7G8 (Plasmodium falciparum 7G8) (protein)
chain: T1 sequence (W7FI62 1-424)
Q: With B2 as the molecule, how does the Km [11] read?
A: 1.30 ± 0.20 µM

Q: What about the Vmax [11] of the same molecule?
A: 189.2 ± 9.1 nmol/mg/min
